Screening results from PubChem BioAssay.
KLF5 inh: inhibitors of KLF5 expression; inhibition, % at 5 µM; AID 1700; 290,000 tested, 0.23% active; DLD-1 KLF5 promoter-luciferase reporter, luminescence;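 active = inhibition above a per-plate limit of that plate's mean compound inhibition plus 3 SD, cut at about 60% in these data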;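 note: higher means less KLF5 promoter-driven luciferase light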
BaF3 parental: counter-screen for JAK2V617F inhibitors: parental Ba/F3 viability inhibitors; CellTiter-Glo ATP luminescence; inhibition, % at 5.6 µM; 220,000 tested, 1.1% active;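 active = inhibition above a per-campaign cutoff, the mean inhibition of all tested compounds plus 3 SD, cut at about 27% in these data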
MT stabilize HCS: microtubule stabilization, imaging screen; % tubulin-high responders, % at 10 µM; AID 2205; 200,000 tested, 0.83% active; HeLa tubulin immunostaining HCS, 24 h; share of cells brighter than vehicle mean+2SD;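 active = plate Z-score above 3 for both tubulin-high and condensed-nucleus cell shares, with cell loss under 80%, at 10 µM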;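 note: anti alpha tubulin signal scored within the nucleus-defined area of each cell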
bCat nuc transl: alters nuclear translocation of beta-catenin in HeLa cells | 190,000 tested, 0.3% active | AID 1665 | immunofluorescence imaging | nuclear translocation activity, % at 5 µM;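 active = nuclear translocation activity above 50% at 5 µM, with a well cell count of 50 or more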;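 note: per-cell ratio of nuclear to cytoplasmic median beta-catenin stain intensity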
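Signal – beta-catenin immunofluorescence imaging with DAPI · Test system – human HeLa cell line · Dosing – 5 µM primary single dose, 0.1% DMSO, 0.02–20 µM confirmation series · Measure – % activation, nuclear-to-cytoplasmic median beta-catenin signal ratio per cell · Incubation – 24 h compound exposure at 37°C, 5% CO2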
IEC-6 cytotox: counter-screen for KLF5 inhibitors: cytotoxicity in IEC-6 cells; 290,000 tested, 0.78% active; AID 1825; inhibition, % at 5 µM; IEC-6 cytotoxicity, luminescence viability; in the data active = inhibition above about 22%
Ba/F3 V617F tox: lowers viability of Ba/F3 cells expressing EpoR and JAK2V617F; ATP luminescence; inhibition, % at 5.6 µM; 220,000 tested, 1.1% active; AID 1446;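 active = inhibition above the campaign mean plus 3 SD over all tested compounds, cut at about 24% in these data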;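 note: cytokine-independent growth of Ba/F3 cells driven by EpoR plus mutant JAK2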
Hits are given with their value; - = inactive; . = no result shown. Compounds with a hit are over-represented: about 2.1% of the library has one in this group of screens.

SMILES	KLF5 inh	BaF3 parental	MT stabilize HCS	bCat nuc transl	IEC-6 cytotox	Ba/F3 V617F tox
COc1ccc(OC)c(NS(=O)(=O)c2ccc(Br)s2)c1	-	-	9.6	-	-	-
COCc1ccc(C(=O)Nc2ccccc2C(=O)NCc2cccnc2)cc1	-	.	.	.	-	.
CS(=O)(=O)Nc1cccc(C2=NN(S(C)(=O)=O)C(c3ccc4c(c3)OCO4)C2)c1 (configuration not stated)	-	-	17.0	-	-	-
CCOC(=O)/C=c1\s/c(=C\c2c(OC)ccc3ccccc23)c(=O)n1CC(=O)NCC1CCCO1 (configuration not stated)	-	-	-	190	-	-
COc1ccc(-c2coc3cc4oc(=O)c5ccccc5c4cc23)cc1F	-	-	-	141	-	-
COc1ccc(NS(=O)(=O)c2ccc(N3CCOCC3)c(NC(=O)c3ccc(F)cc3)c2)cc1	-	43	-	-	-	38
CO/N=C\CC(=O)Nc1ccc(Cl)c(Cl)c1	-	-	26	-	-	-
CCCc1cc(C(=O)N/N=C/c2ccc(C)o2)c2ccccc2n1	-	-	44	-	-	-
Cc1c(CN2CCC(CO)(CCOc3ccccc3)CC2)[nH]c2c(Cl)cccc12	-	-	29	-	-	-
CCC(=O)NC(c1cccs1)c1cc(Cl)c2cccnc2c1O (configuration not stated)	-	-	-	-	-	-
CC1(C)Cc2c(sc(NC(=O)c3ccc(S(=O)(=O)N4CCCCCC4)cc3)c2C#N)C(C)(C)N1	-	.	.	.	-	.
Cn1nc(C(C)(C)C)cc1C(=O)NCc1cc(F)cc2c1OCOC2	-	56.5	.	-	-	43.9
CCS(=O)(=O)N1Cc2ccccc2CC1C(=O)Nc1cccc(C)c1 (configuration not stated)	-	38	-	-	-	-
COc1ccccc1N1CCN(Cc2ccc(O)c3ncccc23)CC1	-	37	-	-	-	42
CCC(=O)NC1CCN(C(=S)NC)CC1	-	62	-	-	-	-
CCCN1CCN(c2ncnc3c2nnn3Cc2ccccc2)CC1	-	-	57.5	71.9	-	-
CS(=O)(=O)N(CC(=O)N1CCc2ccccc2C1)c1ccc2c(c1)OCO2	-	92.8	-	.	-	-
COc1ccc(NS(=O)(=O)c2ccc(N3CCOCC3)c(NC(=O)C(C)C)c2)cc1	-	58	-	-	-	40
O=C(NCCN1C(=O)S/C(=C\c2cccnc2)C1=O)C1=NN(c2ccccc2)C(=O)CC1	-	-	-	-	-	-
COc1ccccc1N1CCN(c2ncnc3c2oc2ccccc23)CC1	-	-	27	74	-	-
COc1cccc(NC(=O)CCC2CCN(C(=O)C3CC=CCC3)CC2)c1 (configuration not stated)	-	.	.	.	-	.
C=CCNC(=O)/C(=C\c1ccco1)NC(=O)c1ccco1	-	.	.	.	-	.
O=C(Oc1ccc(F)cc1)c1cccnc1	-	.	.	.	-	.
COc1cc2c(cc1OC)C(c1cccs1)N(C(=O)c1ccncc1)CC2 (configuration not stated)	-	-	23	-	-	-
Cc1ccc(-c2csc(Nc3ccccn3)n2)cc1	-	.	.	.	-	.
SMILES	KLF5 inh	BaF3 parental	MT stabilize HCS	bCat nuc transl	IEC-6 cytotox	Ba/F3 V617F tox
Cc1cccc(Nc2ccc([N+](=O)[O-])cn2)c1	-	.	.	.	-	.
Cc1nc(C)c2c(=O)cc(-c3ccccc3)[nH]c2n1	-	-	42.6	-	-	-
CCOC(=O)COC(=O)c1ccc(Oc2cc(C)nc(SC)n2)cc1	-	-	-	-	-	-
CCOC(=O)c1ccc2c(c1)n(CC)c(/C=C/Nc1ccccc1)[n+]2CC	-	50	-	-	-	36
CC(C)(C)c1ccc(/C=N/Nc2nncn2N)cc1	-	.	.	.	-	.
CC(C)CC(=O)Nc1nc2ccc(S(=O)(=O)N3CCOCC3)cc2s1	-	-	49	-	-	-
O=C1c2cccc3cccc(c23)C(=O)N1CCc1ccccc1	-	-	-	-	-	-
CNC(=O)c1nc(C)c(C2(C)CC(c3ccccc3)=NO2)s1 (configuration not stated)	.	.	.	-	.	.
COc1ccc(Nc2cc(C)nc(NCc3ccccc3)n2)cc1	-	-	.	-	-	-
